Source: PubChem
Shown are actives, neighbours in structure and some others; about 1.7% of the full set was active somewhere.
Arr AP2 block – human beta-arrestin and AP2 interaction inhibition; hit rate 0.31% among 340,000; inhibition, % at 10 µM; FITC-arrestin peptide / GST-AP2 beads, flow cytometry; AP2 beta2 appendage carries R879A mutation;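 active means inhibition above a set limit, near 3 SD of compounds lacking own fluorescence, cut at about 54% in these data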;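 further: plate controls were DMSO wells for no effect and 5 µM unlabelled arrestin peptide for full effect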
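System: GST-AP2 R879A glutathione beads. Medium: PBS with 0.05% Tween 20 and 0.1% BSA. Also added: FITC-arrestin peptide, 50 nM. Incubation: 12 min plus 1 h, RT. Measured by: high-throughput flow cytometry of beads, ex 488, em 535 nm. Evaluation: percent drop in bead-associated FITC signal.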
Neddyl block – inhibitors of human cullin neddylation. P61081+Q13564. TR-FRET cullin neddylation, biochemical. inhibition, % at 25 µM. hit rate 0.58% among 360,000. AID 651699; in the data active means inhibition above about 36%
Target sequence (P61081 whole entry, looked up): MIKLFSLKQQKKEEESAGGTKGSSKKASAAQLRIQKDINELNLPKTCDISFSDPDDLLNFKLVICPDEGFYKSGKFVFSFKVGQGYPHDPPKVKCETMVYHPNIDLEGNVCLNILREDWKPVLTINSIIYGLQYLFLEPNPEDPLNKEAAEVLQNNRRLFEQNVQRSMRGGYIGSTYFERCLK
Target sequence (Q13564 whole entry, looked up): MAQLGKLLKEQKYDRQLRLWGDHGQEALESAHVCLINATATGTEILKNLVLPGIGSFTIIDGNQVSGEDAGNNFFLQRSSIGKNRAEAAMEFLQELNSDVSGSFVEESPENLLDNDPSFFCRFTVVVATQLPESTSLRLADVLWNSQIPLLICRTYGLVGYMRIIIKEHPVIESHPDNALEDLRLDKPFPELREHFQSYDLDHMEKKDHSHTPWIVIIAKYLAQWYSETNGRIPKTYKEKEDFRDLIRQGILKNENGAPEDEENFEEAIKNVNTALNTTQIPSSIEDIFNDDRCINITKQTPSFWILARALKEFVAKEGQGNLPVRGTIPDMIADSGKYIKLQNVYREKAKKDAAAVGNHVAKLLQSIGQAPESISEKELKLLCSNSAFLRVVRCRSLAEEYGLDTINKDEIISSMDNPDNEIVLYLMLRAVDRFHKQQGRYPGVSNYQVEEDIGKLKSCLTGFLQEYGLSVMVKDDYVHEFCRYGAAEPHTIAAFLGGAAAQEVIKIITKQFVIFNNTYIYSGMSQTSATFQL
Pemphigus Ab inh – human desmoglein-3 autoantibody binding inhibition | DSG3-coupled beads, scFv-anti-DSG3-GFP binding, flow cytometry; active compounds read low | P32926 | binding (percent of control), % at 10 µM | hit rate 0.48% among 310,000;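 active means binding more than 3 SD below its plate's average and above zero; inconclusive means below that plate limit but binding exactly zero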;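 further: hits lower antibody fragment binding to DSG3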
Efflux pump inh – blocks antifungal efflux pumps in multiplex yeast assay. S. cerevisiae Candida pump triplex, Nile Red efflux. inhibition, % at 10 µM. hit rate 0.44% among 330,000. AID 485275;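 active means plate passing quality check with inhibition over a set limit, or well fluorescence over plate mean plus 4 SD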;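 further: Nile Red retained in pooled yeast measured as flow cytometry median fluorescence; 0% = buffer negative control and 100% = Enniatin B positive control; higher means more Nile Red kept so more efflux inhibition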
Neddyl conf – confirmation of human cullin neddylation inhibitors; shares compounds with Neddyl block; TR-FRET cullin neddylation biochemical assay; calls only at 25 µM; hit rate 13% among 1,800; AID 652217; in the data active means inhibition above about 40%;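 further: neddylation substrate is the cullin 1 ring ligase complex with SKP2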
* hit, by the source's call; i = inactive; ? = inconclusive; . = no result given; + = active, no number.

SMILES | Arr AP2 block | Neddyl block | Pemphigus Ab inh | Efflux pump inh | Neddyl conf
Cc1cc2cc(CNS(=O)(=O)c3ccc4ccccc4c3)ccc2n1C | 21.8 | -108.7 | 82.8 | 0.1 | .
COC(CNC(=O)c1ccc2nc(-c3ccccc3)c(-c3ccccc3)nc2c1)OC | -0.3 | 49.2* | 120.4 | 0.1 | +
COc1cc(C(O)c2nc(-c3cccc(F)c3)cs2)ccc1F (centres undefined) | . | -29.5 | . | . | .
O=C(c1cc(COc2cccc3cnccc23)on1)N1CCCC(CCCO)C1 (centres undefined) | 12.7 | 45.5* | 99.8 | -0.1 | .
c1cn2c(Nc3ccc4c(c3)OCCO4)c(-c3ccc(N4CCOCC4)cc3)nc2cn1 | 14.0 | 38.0* | 106.3 | 0.1 | i
Cc1cc2c(=O)n(C)c(SCC(=O)NCC3CCCO3)nc2s1 (centres undefined) | 12.4 | -23.2 | 99.5 | . | .
Cc1ccc(C2c3c(C)nn(-c4ccc([N+](=O)[O-])cc4)c3N=C3C(=O)Nc4ccccc4N32)cc1 (centres undefined) | . | . | . | 0.5* | .
COc1cc2c(cc1OC)/C(=C/C(=O)c1ccc(C)cc1)NCC2 | 4.6 | 42.7* | 106.5 | -0.1 | i
CC(C(N)=O)N1C(=O)c2cccc3cccc1c23 (centres undefined) | -3.8 | 18.6 | 114.4 | 0.2 | .
O=C(Nc1ccc(F)cc1)C1CCN(C(=O)NCc2ccccc2)CC1 | 10.7 | 0.1 | 103.0 | 0.1 | .
O=C(CN1CCC(n2nnc3cc(F)ccc32)CC1)NCCc1ccccc1 | 5.2 | -0.3 | 103.1 | -0.1 | .
C=CCNC(=O)C1CCC(=O)N1S(=O)(=O)c1ccc(C)cc1 (centres undefined) | 7.7 | -8.8 | 115.9 | -0.1 | .
C[C@@]12C(=O)Nc3cc(Cl)ccc3C(=O)N1[C@H]1c3ccccc3OC[C@@H]1[C@@H]2c1ccccc1 | -6.6 | -480.4 | 101.8 | 0.2 | .
CCCn1c(C)cc(=O)c2cc(NC(=O)c3cnccn3)ccc21 | 8.7 | -14.8 | 121.1 | 0.0 | .
CNc1nc(N(C)C)nc(N(C)C)n1 | 3.9 | -2.0 | 194.3 | 0.0 | .
NNC(=O)c1ccc(CSc2cccc3cccnc23)cc1 | 9.0 | 43.2* | 85.8 | 0.0 | +
CC(=O)Nc1ccc(S(=O)(=O)N2CCN(c3cc(C(F)(F)F)ccn3)CC2)cc1 | -0.4 | 85.1* | 114.1 | 0.1 | i
CCCCn1c(=NC(=O)c2ccc3c(c2)OCO3)c(C#N)cc2c(=O)n3cccc(C)c3nc21 | . | 54.9* | . | -0.1 | i
O=C(c1ccccc1)N1CCN(Cc2ccccc2)CC1 | -5.3 | 4.9 | 105.5 | 0.0 | .
Fc1ccc(NC(=S)Nc2cccnc2)c(F)c1F | 23.0 | 0.1 | 88.3 | 0.0 | .
CC1CC(=O)Nc2ccccc2N1S(=O)(=O)c1ccc(Cl)cc1 (centres undefined) | 7.7 | -1.0 | 108.5 | 0.1 | .
CCOc1ccc(C(=O)NCC(=O)N2CC=C(c3ccccc3)CC2)cc1OCC | -3.8 | 6.2 | 100.9 | -0.1 | .
CCCOc1ccc(C(=O)Nc2cc(S(=O)(=O)N3CCOCC3)ccc2N2CCOCC2)cc1 | -0.8 | 12.8 | 103.1 | 0.0 | .
CCOC(=O)C1=C(C)NC(C)=C(C(=O)OCC)C1C(=O)OCC(=O)NCc1ccc(F)cc1 | 4.7 | 46.8* | 97.1 | -0.5 | .
N#Cc1ccc(/C=C(\C(=O)C(=O)O)c2ccc3ccccc3n2)cc1 | 7.4 | 39.3* | 92.5 | -0.1 | i
SMILES | Arr AP2 block | Neddyl block | Pemphigus Ab inh | Efflux pump inh | Neddyl conf
Cc1[nH]c2ccccc2c1/C=N/NC(=O)c1cccc(S(=O)(=O)Nc2ccccc2Cl)c1 | 7.6 | 44.5* | 106.1 | -0.4 | i
COc1ccc(/C=N/NC(=O)c2ccc(N(C)S(=O)(=O)c3ccccc3)cc2)c(OC)c1 | 16.0 | 43.4* | 100.3 | 0.3 | i
CC(=O)Nc1cccc2c1C(=O)NC2=O | -2.6 | 46.4* | 102.9 | -0.1 | +
COc1ccc(CNC(=O)c2ccc(-c3ccccc3)cc2)cc1OC | 9.5 | 4.0 | 76.2* | -0.4 | .
Cc1[nH]c2ccccc2c1C1=CC(=O)C=CC1=O | 14.4 | 37.2 | 64.9* | . | .
NC(=O)c1cnn(C2CCS(=O)(=O)C2)c1 (centres undefined) | . | -5.6 | 109.7 | 0.2 | .
COc1ccc(-c2cc3ccc(OCC(N)=O)cc3oc2=O)cc1OC | 37.5 | 41.7* | 103.2 | 0.1 | i
CCCCN(C)Cc1c(O)ccc2c(-c3ccccc3)cc(=O)oc12 | -1.2 | . | 101.0 | -0.1 | .
O=C1CCC(C(=O)O)N1 (centres undefined) | 13.0 | 4.4 | 101.6 | 0.0 | .
CCOc1ccc(NC(=O)c2c(N)n(C)c(=O)[nH]c2=O)cc1 | -13.2 | -16.4 | 96.0 | . | .
COc1ccccc1S(=O)(=O)N(C)C[C@H]1Oc2ncc(Br)cc2C(=O)N([C@H](C)CO)C[C@H]1C | . | 0.0 | 101.3 | . | .
COCCCNc1cc(C)nc2ccccc12 | 7.7 | -2.4 | 91.6 | 0.2 | .
